# Reference: ChEMBL document CHEMBL1153955, “Indolylarylsulfones bearing natural and unnatural amino acids. Discovery of potent inhibitors of HIV-1 non-nucleoside wild type and resistant mutant strains reverse transcriptase and coxsackie B4 virus” (J Med Chem, 2009)
# Experiments:
# [1] = Cytotoxicity against human HEL cells assessed as drug level causing microscopically detectable alteration of normal cell morphology after 3 days; type: cell-based
# [2] = system: Sindbis virus; experiment: Antiviral activity against Sindbis virus in african green monkey Vero cells assessed as protection against virus-induced cytopathicity; type: functional, organism-based
# Summary of the method: (§1)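 Confluent cell monolayers inoculated with 100 CCID₅₀ virus. After 1-2 h adsorption, residual virus removed and cultures incubated with varying compound concentrations. Cytopathicity scored once it reached completion in untreated infected controls. EC₅₀ = dose reducing virus-induced cytopathogenicity by 50%.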
# [3] = Cytotoxicity against african green monkey Vero cells assessed as drug level causing microscopically detectable alteration of normal cell morphology after 3 days; type: cell-based; conditions: chlorocebus sabaeus
# Summary of the method: (§2)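 Serial compound dilutions added to confluent HeLa or Vero monolayers. MCC = minimum concentration causing microscopically detectable alteration of cell morphology after 3 days of incubation.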
# [4] = system: Felid alphaherpesvirus 1; experiment: Antiviral activity against Feline herpesvirus in feline […] cells assessed as inhibition of virus-induced cytopathicity; type: functional, organism-based
# [5] = molecular target: Human immunodeficiency virus type 1 reverse transcriptase (Human immunodeficiency virus 1, UniProt Q72547, K103N); experiment: Inhibition of HIV1 reverse transcriptase p66/p51 K103N mutant
# Summary of the method: (§3)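 Substrate was 0.5 µg poly(rA)/oligo(dT) 10:1 (0.3 µM 3′-OH ends) with 10 µM [³H]dTTP, at 37 °C. Acid-precipitable radioactivity was counted on GF/C filters after TCA washes.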
# [6] = Antiproliferative activity against human Molt4/C8 cells after 3 days; type: cell-based; conditions: MOLT-4, 72 h
# Summary of the method: (§4)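 Cells seeded at 5 × 10⁴ to 7.5 × 10⁴ cells/200 µL with or without serial compound dilutions; incubated at 37 °C for 2 days (L1210) or 3 days (Molt4/C8, CEM). Cell numbers counted with a Coulter counter. CC₅₀ = concentration reducing proliferation by 50% versus untreated controls, read from plots of cell number (% of control) against concentration. Means of at least two independent experiments.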
# [7] = system: Feline coronavirus; experiment: Antiviral activity against Feline coronavirus in feline […] cells assessed as inhibition of virus-induced cytopathicity; type: functional, organism-based; conditions: Alphacoronavirus 1
# [8] = system: Human alphaherpesvirus 2; experiment: Antiviral activity against HSV2 G in human HEL cells assessed as protection against virus-induced cytopathicity; type: functional, organism-based; conditions: Human alphaherpesvirus 2, strain G; summary of the method: as §1
# [9] = system: Human immunodeficiency virus 1; experiment: Antiviral activity against HIV1 3B in human CEM cells assessed as protection against virus-induced cytopathicity after 4 days; type: functional, organism-based; conditions: Human immunodeficiency virus 1, 3B, CCRF-CEM, 96 h
# Summary of the method: (§5)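 CEM cells (~3 × 10⁵ cells/mL) infected with ~100 CCID₅₀ per mL of HIV-1 (IIIB) or HIV-2 (ROD), then seeded into wells containing compound dilutions. After 4 days at 37 °C, syncytium (giant cell) formation was examined microscopically. EC₅₀ = concentration protecting CEM cells from HIV cytopathicity by 50%.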
# [10] = system: Punta Toro virus; experiment: Antiviral activity against Punta Toro virus in african green monkey Vero cells assessed as protection against virus-induced cytopathicity; type: functional, organism-based; summary of the method: as §1
# [11] = Cytotoxicity against human HeLa cells assessed as drug level causing microscopically detectable alteration of normal cell morphology after 3 days; type: cell-based; summary of the method: as §2
# [12] = system: Influenza B virus; experiment: Antiviral activity against influenza B virus in MDCK cells assessed as reduction of virus-induced cytopathicity by MTS method; type: functional, organism-based
# [13] = system: Influenza A virus H3N2; experiment: Antiviral activity against influenza H3N2 virus in MDCK cells assessed as reduction of virus-induced cytopathicity by visual cytopathic effect scoring method; type: functional, organism-based
# [14] = system: Coxsackievirus B4; experiment: Antiviral activity against Coxsackievirus B4 in human HeLa cells assessed as protection against virus-induced cytopathicity; type: functional, organism-based; conditions: Enterovirus B; summary of the method: as §1
# [15] = molecular target: Human immunodeficiency virus type 1 reverse transcriptase (Human immunodeficiency virus 1, UniProt Q72547, Y181I); experiment: Inhibition of HIV1 reverse transcriptase p66/p51 Y181I mutant; summary of the method: as §3
# [16] = system: Influenza B virus; experiment: Antiviral activity against influenza B virus in MDCK cells assessed as reduction of virus-induced cytopathicity by visual cytopathic effect scoring method; type: functional, organism-based
# [17] = molecular target: Human immunodeficiency virus type 1 reverse transcriptase (Human immunodeficiency virus 1, UniProt Q72547, L100I); experiment: Inhibition of HIV1 reverse transcriptase p66/p51 L100I mutant; summary of the method: as §3
# [18] = system: Human alphaherpesvirus 1; experiment: Antiviral activity against thymidine kinase deficient and acyclovir resistant HSV1 KOS in human HEL cells assessed as protection against virus-induced cytopathicity; type: functional, organism-based; conditions: Human alphaherpesvirus 1, KOS
# [19] = system: L1210; experiment: Antiproliferative activity against mouse L1210 cells after 2 days; type: cell-based; conditions: L1210, 48 h; summary of the method: as §4
# [20] = Cytotoxicity against MDCK cells assessed as drug level causing microscopically detectable alteration of normal cell morphology; type: cell-based, Canis lupus familiaris; conditions: dog
# [21] = system: Respiratory syncytial virus; experiment: Antiviral activity against RSV Long in human HeLa cells assessed as protection against virus-induced cytopathicity; type: functional, organism-based; summary of the method: as §1
# [22] = system: Influenza A virus; experiment: Antiviral activity against influenza H1N1 virus in MDCK cells assessed as reduction of virus-induced cytopathicity by visual cytopathic effect scoring method; type: functional, organism-based
# [23] = system: Vesicular stomatitis virus; experiment: Antiviral activity against VSV in human HEL cells assessed as protection against virus-induced cytopathicity; type: functional, organism-based
# [24] = molecular target: Human immunodeficiency virus type 1 reverse transcriptase (Human immunodeficiency virus 1, UniProt Q72547); experiment: Inhibition of HIV1 reverse transcriptase p66/p51
# [25] = system: Influenza A virus H3N2; experiment: Antiviral activity against influenza H3N2 virus in MDCK cells assessed as reduction of virus-induced cytopathicity by MTS method; type: functional, organism-based
# [26] = system: CCRF-CEM; experiment: Antiproliferative activity against human CEM cells after 3 days; type: cell-based; conditions: 72 h; summary of the method: as §4
# [27] = system: Human immunodeficiency virus 2; experiment: Antiviral activity against HIV2 ROD in human CEM cells assessed as protection against virus-induced cytopathicity after 4 days; type: functional, organism-based; conditions: Human immunodeficiency virus 2, ROD, CCRF-CEM, 96 h; summary of the method: as §5
# [28] = Cytotoxicity against MDCK cells by MTS assay; type: cell-based, Canis lupus familiaris; conditions: dog
# [29] = system: Vesicular stomatitis virus; experiment: Antiviral activity against VSV in human HeLa cells assessed as protection against virus-induced cytopathicity; type: functional, organism-based
# [30] = Cytotoxicity against feline CRFK cells by MTS assay; type: cell-based, Felis catus; conditions: cat
# [31] = system: Vaccinia virus; experiment: Antiviral activity against Vaccinia virus Lederle in human HEL cells assessed as protection against virus-induced cytopathicity; type: functional, organism-based; conditions: Orthopoxvirus vaccinia
# [32] = system: Human alphaherpesvirus 1; experiment: Antiviral activity against HSV1 KOS in human HEL cells assessed as protection against virus-induced cytopathicity; type: functional, organism-based; conditions: Human alphaherpesvirus 1, KOS
# [33] = system: Mammalian orthoreovirus 1; experiment: Antiviral activity against Reovirus 1 in african green monkey Vero cells assessed as protection against virus-induced cytopathicity; type: functional, organism-based; conditions: Mammalian orthoreovirus 1, Vero; summary of the method: as §1
# [34] = system: Human respirovirus 3; experiment: Antiviral activity against Parainfluenza virus type 3 in african green monkey Vero cells assessed as protection against virus-induced cytopathicity; type: functional, organism-based; conditions: Human respirovirus 3, Vero; summary of the method: as §1
# [35] = system: Influenza A virus; experiment: Antiviral activity against influenza H1N1 virus in MDCK cells assessed as reduction of virus-induced cytopathicity by MTS method; type: functional, organism-based; conditions: Influenza A virus, H1N1, MDCK
# [36] = system: Coxsackievirus B4; experiment: Antiviral activity against Coxsackievirus B4 in african green monkey Vero cells assessed as protection against virus-induced cytopathicity; type: functional, organism-based; conditions: Enterovirus B; summary of the method: as §1
Structure (SMILES),MCC at 72 h [1],EC50 [2],MCC at 72 h [3],EC50 [4],IC50 [6],EC50 [7],EC50 [8],EC50 [9],EC50 [10],MCC at 72 h [11],EC50 [12],EC50 [13],EC50 [14],EC50 [16],EC50 [18],IC50 [19],MCC [20],EC50 [21],EC50 [22],EC50 [23],other results
Cc1cc(C)cc(S(=O)(=O)c2c(C(=O)NC(C)C(N)=O)[nH]c3ccc([N+](=O)[O-])cc23)c1 (stereo not drawn),100 µM,> 100 µM,> 100 µM,> 20 µM,44 µM,> 20 µM,> 20 µM,0.0038 µM,> 100 µM,> 100 µM,> 20 µM,> 20 µM,≥ 20 µM,> 20 µM,> 20 µM,96 µM,100 µM,> 100 µM,> 20 µM,> 20 µM,IC50 ([5]; read-out: IC50): 0.362 µM; IC50 ([15]; read-out: IC50): 4.21 µM; IC50 ([17]; read-out: IC50): 0.209 µM; IC50 ([24]; read-out: IC50): 0.022 µM; EC50 [25]: > 20 µM; IC50 [26]: 66 µM; EC50 [27]: > 10 µM; CC50 [28]: 95.9 µM; EC50 [29]: > 100 µM; CC50 [30]: 82.1 µM; EC50 [31]: > 20 µM; EC50 [32]: > 20 µM; EC50 [33]: > 100 µM; EC50 [34]: > 100 µM; EC50 [35]: > 20 µM; EC50 [36]: > 100 µM
Cc1cc(C)cc(S(=O)(=O)c2c(C(=O)NCCS(N)(=O)=O)[nH]c3ccc(Cl)c(F)c23)c1,100 µM,> 20 µM,100 µM,> 20 µM,36 µM,> 20 µM,> 20 µM,0.0023 µM,> 20 µM,100 µM,> 4 µM,> 4 µM,7 µM,> 4 µM,> 20 µM,42 µM,20 µM,20 µM,> 4 µM,> 20 µM,IC50 [5]: ND(Insoluble); IC50 [15]: ND(Insoluble); IC50 [17]: ND(Insoluble); IC50 [24]: ND(Insoluble); EC50 [25]: > 4 µM; IC50 [26]: 31 µM; EC50 [27]: > 10 µM; CC50 [28]: 7.4 µM; EC50 [29]: > 20 µM; CC50 [30]: 34.6 µM; EC50 [31]: > 20 µM; EC50 [32]: > 20 µM; EC50 [33]: > 20 µM; EC50 [34]: > 20 µM; EC50 [35]: > 4 µM; EC50 [36]: > 20 µM
Cc1cc(C)cc(S(=O)(=O)c2c(C(=O)NC(C)CS(N)(=O)=O)[nH]c3ccc([N+](=O)[O-])cc23)c1 (stereo not drawn),≥ 20 µM,> 20 µM,≥ 20 µM,> 20 µM,11 µM,> 20 µM,> 20 µM,0.0042 µM,> 20 µM,≥ 20 µM,> 4 µM,> 4 µM,≥ 20 µM,> 4 µM,> 20 µM,20 µM,20 µM,> 20 µM,> 4 µM,> 20 µM,IC50 ([5]; read-out: IC50): 3.28 µM; IC50 ([15]; read-out: IC50): 26.2 µM; IC50 ([17]; read-out: IC50): 0.364 µM; IC50 ([24]; read-out: IC50): 0.028 µM; EC50 [25]: > 4 µM; IC50 [26]: 15 µM; EC50 [27]: > 10 µM; CC50 [28]: 9.8 µM; EC50 [29]: ≥ 20 µM; CC50 [30]: 47.6 µM; EC50 [31]: > 20 µM; EC50 [32]: > 20 µM; EC50 [33]: > 20 µM; EC50 [34]: > 20 µM; EC50 [35]: > 4 µM; EC50 [36]: ≥ 20 µM
